From PubChem
Compounds with a hit are over-represented: about 0.9% of the library has one in this group of screens.
DAGLB inh = blocks human DAGLB lipase activity | HEK293T DAGLB membrane lysate, EnzChek fluorogenic substrate | inhibition, % at 5.17 µM | 340,000 tested, 0.059% active | AID 504411; in the data active = inhibition above about 34%;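 note: 0% = enzyme with vehicle and 100% = wells lacking enzyme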
Target sequence (Q8NCG7 whole entry, looked up): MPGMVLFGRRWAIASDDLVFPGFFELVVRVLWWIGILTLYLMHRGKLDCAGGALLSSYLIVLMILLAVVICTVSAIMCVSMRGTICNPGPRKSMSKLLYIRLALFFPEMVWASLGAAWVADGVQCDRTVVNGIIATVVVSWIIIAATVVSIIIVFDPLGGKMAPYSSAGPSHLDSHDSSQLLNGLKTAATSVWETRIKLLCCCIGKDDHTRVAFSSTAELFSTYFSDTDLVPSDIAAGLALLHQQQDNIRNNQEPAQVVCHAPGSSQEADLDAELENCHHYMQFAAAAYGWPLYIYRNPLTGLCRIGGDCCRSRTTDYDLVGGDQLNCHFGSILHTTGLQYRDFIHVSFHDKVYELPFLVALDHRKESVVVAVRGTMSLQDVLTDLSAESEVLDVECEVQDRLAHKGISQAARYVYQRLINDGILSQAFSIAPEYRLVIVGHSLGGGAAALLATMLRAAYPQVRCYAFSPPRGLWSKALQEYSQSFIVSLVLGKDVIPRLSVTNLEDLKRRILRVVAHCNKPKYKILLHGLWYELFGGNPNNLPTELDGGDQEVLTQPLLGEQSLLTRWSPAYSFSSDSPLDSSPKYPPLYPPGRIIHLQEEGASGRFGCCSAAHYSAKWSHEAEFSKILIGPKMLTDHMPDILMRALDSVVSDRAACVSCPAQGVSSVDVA
Tn7 DDE FP = disrupts Tn7 cyclic peptide binding to fibrin D-Dimer-E complex; FP displacement of FITC-Tn7 peptide from fibrin DD(E); 0% = median of compound wells per plate; inhibition, % at 8.3 µM; 370,000 tested, 0.13% active; AID 720508;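 active = inhibition above the mean of compounds falling within the control limits plus 3 SD of them, cut at about 14% in these data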;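 note: 0% = plate median of compound wells and 100% = 10 µM Aha-Tn7 peptide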
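Measure: % inhibition scaled between sample-field median and high-control FP; Test system: human fibrin DD(E); Quantity: 2 µM final DD(E) protein; Doses: one dose, 8.3 µM nominal; Schedule: compound with protein 10 min, then 3 h after probe, room temperature; Detection: fluorescence polarization; Medium: Tris buffer with calcium and detergent, pH 7.8.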
DDE Tn6 FP inh = disrupts Tn6 cyclic peptide binding to fibrin D-Dimer-E complex; Fibrin DD(E) TRITC-Tn6 fluorescence polarization displacement; 370,000 tested, 0.21% active; inhibition, % at 8.3 µM; P02675;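 active = inhibition above a per-campaign cutoff: mean of compounds within control limits plus 3 SD, cut at about 15% in these data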;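 note: 0% = median of all compound wells on the plate and 100% = blocking peptide control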
MT1-MMP act inh = MT1-MMP (human) activation inhibition | P50281 | HT1080 RFP-PRO-GFP cells, GFP/RFP ratio fluorescence, overnight; percent of plate control window, DMSO zero | GFP/RFP ratio change, % at 20 µM | 360,000 tested, 0.061% active | AID 651647;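 active = GFP/RFP ratio change of at least 30% with cell ATP level not reduced by more than half and red fluorescence within 50% of control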
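Test system: HT1080 cells expressing an RFP-PRO-GFP fluorescent reporter construct / Compound dosing: single-point 20 µM compound, 1% DMSO / Schedule: cells overnight before dosing, compound overnight, 37 °C, 5% CO2 / Evaluation: GFP/RFP fluorescence ratio / Control set: DMSO and RFP-L50D-GFP cell wells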
SKN-1 block = C. elegans SKN-1 inhibition. C. elegans VP596 Pgst-4::GFP/RFP ratio, acrylamide-induced, 24 h. inhibition, % at 21.8 µM. 360,000 tested, 0.49% active. AID 624304;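 active = interference check ratio from 0.5 to 1.5 plus GFP to RFP signal ratio inhibition reaching or exceeding a fixed threshold, cut at about 30% in these data, passing the limit was not always enough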
PolyA inh = yeast polyadenylation inhibition; AID 1875; S. cerevisiae SKY197-pL101 polyadenylation reporter, beta-gal luminescence; efflux-impaired pdr1/pdr3 knockout yeast; score 100 = 6 SD above DMSO; 300,000 tested, 0.02% active; activity score, % at 12 µM;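 active = lowest replicate activity score at least 50, where 100 means six control SD above control mean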;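 note: yeast exposed to compound for 9 h at 30 °C; higher score means more reporter readthrough which indicates perturbed polyadenylation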
Starred values were filed as active, the others as inactive; nt = not tested or not shown.

SMILES	DAGLB inh	Tn7 DDE FP	DDE Tn6 FP inh	MT1-MMP act inh	SKN-1 block	PolyA inh
CN(C)C(CNC(=O)CCc1nc2cc(Cl)ccc2n(Cc2ccccc2)c1=O)c1ccccc1 (centres undefined)	0.4	2.4	0.5	-10.5	57.2*	-9.7
COC(=O)[C@]12C[C@H](CC(=O)N3CCN(C(=O)c4ccco4)CC3)C(=O)N(Cc3cccc4ccccc34)C1=C[C@H](C(C)(C)C)O[C@@H]2C	nt	1.2	-1.6	nt	nt	nt
CCOc1nc(-c2ccncc2)nc2ccccc12	0.0	-1.4	2.0	-7.3	38.6*	-35.3
COC(=O)[C@]12C[C@H](CC(=O)NCC3CCCCC3)C(=O)N(CCC3=CCCCC3)C1=C[C@H](C(C)C)O[C@@H]2C1CC1	nt	10.3	-6.0	nt	nt	nt
O=C1C(=NO)CCc2ccccc21	1.4	-1.2	-11.4	-3.5	19.6	nt
CCN(CC)c1ccc2cc(NC(=O)CCC(=O)O)c(=O)oc2c1	-7.8	10.4	44.0*	-23.6	-11.8	2.3
O=C(NC(C(=O)N/N=C/c1ccccc1)c1n[nH]c(=O)c2ccccc12)c1ccccc1 (centres undefined)	31.8	1.7	-0.2	4.6	5.5	15.6
COC(=O)[C@]12C[C@H](CC(=O)N3CCSCC3)C(=O)N(Cc3ccccc3)C1=C[C@H](COCc1ccccc1)O[C@@H]2C	nt	4.8	3.2	nt	nt	nt
Fc1ccc(-c2cn3cc(C(F)(F)F)cc(Cl)c3n2)cc1	-7.1	0.4	2.3	0.1	35.0*	-19.4
CCN(CC)CCNC(=O)c1ccc2c(c1NCCO)C(=O)c1ccccc1C2=O	nt	0.0	-0.4	10.3	42.0*	-9.1
N#C/C(=C\c1cccnc1)c1ccc(Br)cc1	-1.6	-5.2	-5.6	-1.8	44.5*	-20.3
Fc1ccccc1/C=C/c1ccc2ccccc2n1	-8.8	-6.3	2.6	0.1	87.6*	-20.0
Clc1ccc(-c2nnc(-c3ccccc3Cl)o2)cc1	-20.1	2.1	1.4	1.4	61.9*	-15.2
CSc1nc(-c2ccco2)nn1C(=O)c1ccc(C)cc1	3.2	6.6	1.9	0.4	36.1*	7.1
CC(=O)NCCn1c(C)cc2ccccc21	1.4	3.1	0.0	-1.5	49.0*	13.5
O=C(CSc1nnc(COc2ccc(Cl)cc2)n1Cc1ccco1)Nc1cccc2ccccc12	nt	4.6	10.8	nt	nt	nt
COCCN1C(=O)CC(NNC(=O)c2ccc(S(=O)(=O)N3CCCC3)cc2)C1=O (centres undefined)	1.1	3.3	-4.4	0.3	100.6*	6.2
CCOC(=O)c1c(C)[nH]c(C(=O)N2CCN(C(=O)OCC)CC2)c1C	-0.4	3.0	8.8	0.7	3.8	-8.8
O=C1N2CCc3ccccc3C2CS(=O)(=O)N1Cc1ccc(F)cc1 (centres undefined)	nt	-1.6	-5.1	nt	nt	nt
Oc1ccc(-c2nc3ccccc3s2)cc1	-5.5	1.1	4.9	-1.6	-11.0	20.8
Cc1ccc2nc(-c3ccc(NC(=O)CSc4nnc(-c5ccccc5)n4Cc4ccco4)cc3)sc2c1	nt	-0.9	-8.6	nt	nt	nt
COc1cccc(CNC(=O)c2cc3c(C)nc4ccccc4c3o2)c1	-1.9	3.4	-1.9	-3.8	4.0	-4.8
CCOc1cccc(CNc2ccc(O)cc2)c1OCc1ccc(Cl)cc1	3.0	-7.1	15.3*	10.0	16.5	-14.1
CCCCCCCCNS(=O)(=O)CC1NCc2cc(OC)ccc21 (centres undefined)	nt	2.6	5.8	nt	nt	nt
CC(=O)c1ccc([C@H](O)[C@H](C)C(=O)N(C)c2ccccc2)cc1	nt	-6.7	1.1	nt	nt	nt
SMILES	DAGLB inh	Tn7 DDE FP	DDE Tn6 FP inh	MT1-MMP act inh	SKN-1 block	PolyA inh
CCC(=O)NCCn1c(C)cc2ccccc21	1.6	nt	nt	5.5	39.0*	19.1
N#Cc1cc2ccccc2nc1SCC(=O)Nc1ccc(S(=O)(=O)N2CCCC2)cc1	-3.5	-7.7	-8.8	-85.9	-6.7	-13.5
Cc1ccc(-c2csc(N)n2)cc1	1.7	0.9	0.3	-2.3	-17.9	nt
N=c1c(C(=O)NCc2ccccc2)cc2c(=O)n3ccccc3nc2n1Cc1ccco1	6.6	4.0	-5.7	-10.7	37.4*	7.2
COc1ccc(S[C@]2(C(=O)N3CCCC3)CC(=O)N(c3ccc4c(ccn4C)c3)[C@@H]2c2ccc(OC)cc2)cc1	nt	1.6	0.5	nt	nt	nt
O=C(NC1CCCCN(Cc2cccc(F)c2)C1=O)c1ccc2ccccc2c1 (centres undefined)	nt	4.1	2.5	nt	nt	nt
Cc1ccc(NC(=O)CCS(=O)(=O)c2ccccc2)cc1C	nt	3.8	-4.5	nt	nt	nt
O=C(O)c1ccc2c(c1)CCCN2	nt	-2.7	-2.2	-3.5	38.3*	3.4
COc1ccc(C(=O)N=c2sccn2C)cc1	-0.8	4.7	2.2	-2.7	15.8	-6.2
Cc1cc(C)nc(N2C(=O)CC(C(C)c3ccccc3)C2=O)n1 (centres undefined)	1.3	-3.2	9.4	-0.4	36.7*	-10.3
COc1ccccc1N(C)S(=O)(=O)c1ccc(C(=O)OCC(=O)NCc2cccs2)cc1	-0.4	5.9	-3.5	-0.8	13.8	-7.3
CC(C)CN(CC(C)C)C(=O)c1cn(C(C)c2ccccc2)nn1 (centres undefined)	nt	5.4	8.6	nt	nt	nt
CCCn1nc([N+](=O)[O-])c(C(C#N)c2nc3ccccc3o2)c(Cl)c1=O (centres undefined)	69.9*	3.2	-4.6	21.3	12.9	10.2
COc1ccc2nc(SCC(=O)Nc3ccc(S(=O)(=O)N4CCCC4)cc3)c(C#N)cc2c1	-0.3	-3.4	9.6	-42.1	39.6*	-7.0
O=C(OC12CCCN(C1)/C(=C/c1ccncc1)C2)c1ccccc1 (centres undefined)	nt	0.2	-1.3	nt	nt	nt
O=C(/C=C/c1ccc(Cl)cc1)Nc1ccc(CN2CCOCC2)cc1	0.0	-4.1	4.1	-3.2	63.2*	-8.5
Cc1nc2ccccc2nc1OCc1ccccc1	-8.2	6.9	0.9	-1.9	46.6*	-5.3
Cc1ccccc1-c1noc(-c2cccs2)n1	-21.0	7.0	2.3	-3.3	87.7*	-7.1
CC1(Cc2ccc(OC(F)(F)F)cc2)C(=O)Nc2ccc(OC(F)(F)F)cc21 (centres undefined)	nt	-2.4	5.7	0.1	37.9*	nt
COC(=O)c1cc(NC(=O)CC2SC(=Nc3ccccc3)N(CCc3c[nH]c4ccccc34)C2=O)cc(C(=O)OC)c1 (centres undefined)	0.9	-3.2	-5.3	-10.2	35.6*	9.3
C(=Nc1ccc(Nc2ccccc2)cc1)c1ccc2ccccc2c1	13.7	nt	nt	43.5*	4.8	nt
CC(C)c1ccc(C(=O)Nc2ccc(CN3CCOCC3)cc2)cc1	-2.9	3.8	-3.5	3.6	70.1*	-20.0
CN(C)Cc1cn(-c2cccc(-c3noc4c3C(=O)N(CC(=O)N3CCOCC3)CC4)c2)nn1	nt	0.6	2.1	nt	nt	nt
